Assay outcomes deposited in PubChem BioAssay by several laboratories.
A selection: hits, their analogues and other compounds. The true share with any hit is near 12%.
b-catenin transl = modulators of beta-catenin nuclear translocation | HeLa beta-catenin nuclear translocation, immunofluorescence imaging | nuclear translocation activity, % at 5 µM | 0.3% of 190,000 active | AID 1665;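 active = nuclear translocation activity above 50% at 5 µM, with a well cell count of 50 or more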;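 note: per-cell ratio of nuclear to cytoplasmic median beta-catenin stain intensity; plate controls were DMSO negative control for no effect and GSK-3 inhibitor IX positive control for full effect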
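Signal – beta-catenin immunofluorescence imaging with DAPI · Test system – human HeLa cell line · Dosing – 5 µM primary single dose, 0.1% DMSO, 0.02–20 µM confirmation series · Measure – % activation, nuclear-to-cytoplasmic median beta-catenin signal ratio per cell · Incubation – 24 h compound exposure at 37°C, 5% CO2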
CHOP inh = CHOP inhibition in unfolded protein response; CHO-K1 CHOP-promoter luciferase, tunicamycin-induced, 15-18 h; inhibition, % at 10 µM; 3.8% of 220,000 active;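 active = compounds that reduced the stress-induced luciferase reporter signal by more than about 70% of percent inhibition, limit read from the data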;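 note: 0% = tunicamycin plus vehicle and 100% = wells without tunicamycin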
MT stabilizer = stabilizes microtubules in HeLa cells. HeLa tubulin immunostaining HCS, 24 h; share of cells brighter than vehicle mean+2SD. % tubulin-high responders, % at 10 µM. 0.83% of 200,000 active;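 active = plate Z-score above 3 for both tubulin-high and condensed-nucleus cell shares, with cell loss under 80%, at 10 µM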;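 note: anti alpha tubulin signal scored within the nucleus-defined area of each cell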
L major viab = reduces viability of Leishmania major promastigotes | 9% of 200,000 active | inhibition, % at 10 µM | resazurin fluorescence viability; in the data active = inhibition above about 50%;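 note: promastigotes grown with compound for 44 hours at 28 °C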
Dynein transport = blocks dynein driven cargo transport along microtubules. 3617.4 mouse cells, GR-EGFP nuclear translocation imaging; test concentration mostly 20 µM; stimulated with dexamethasone, 1 µM; active compounds read low. z-score, hits read low. 0.47% of 220,000 active;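 active = plate z-score of nuclear minus cytoplasmic receptor signal below a set negative limit, without overly bright fluorescence or cell loss, cut at about -3.5 in these data, passing the limit was not always enough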;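 note: z-score of nuclear minus cytoplasmic ring GR-EGFP intensity difference per well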
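Buffer or medium – tet-free medium with charcoal-stripped serum · Signal – automated 10x imaging of fixed Hoechst-stained cells · Also added – dexamethasone agonist, 1.0 µM final, for 30 min · Incubation – induction 48 h, compound 1 h, agonist 30 min · Read-out – GR-EGFP nuclear translocation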
Autophagy mod = autophagy modulation, high-content screen | MEF GFP-LC3 puncta imaging; test concentration mostly 10 µM | calls only at 10 µM (by protocol) | 0.98% of 190,000 active | AID 463193;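 active = percentage of spot-positive cells more than 3 SD above its plate mean, without a fluorescence outlier flag or 80% toxicity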;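 note: spot-positive cell cutoff set from DMSO-treated cells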
The depositor's hits bear a star; i = inactive; · = not tested or not shown; + = active, no number.

SMILES | b-catenin transl | CHOP inh | MT stabilizer | L major viab | Dynein transport | Autophagy mod
O=C(Cc1cccs1)N/N=C/C(Cl)=C/c1ccccc1 | 0.5 | -17.5 | 2.2 | 3.6 | -1.04 | i
CC1(C)CC(=O)C2=C(C1)c1c(ccc3ccccc13)NC2c1cc([N+](=O)[O-])cc([N+](=O)[O-])c1O (stereo not given) | 1.6 | -0.6 | 1.9 | -1.1 | 1.2 | i
COc1ccc(Nc2cc(C(=O)N3CCc4ccccc4C3)c3ccccc3n2)c(OC)c1 | -2.3 | 47.9 | 2.7 | 55.9* | -0.283 | i
Cn1c(C(=O)NCc2cccnc2)cc2sc(Cl)cc21 | 6.7 | 27.2 | 3.2 | 81.0* | 2.02 | i
N#CCC1c2ccccc2CCN1C(=O)Nc1cccc(Cl)c1 (stereo not given) | -2.3 | 48.8 | 2.8 | 63.2* | -0.057 | i
CN(C)CCOC(c1ccc(Cl)cc1)c1ccccn1 (stereo not given) | 0.1 | 13.9 | 1.9 | 23.0 | -0.82 | i
O=C(CCC1CCCC1)Nc1nnc(-c2ccc3c(c2)OCO3)s1 | · | 25.0 | 5.8 | -3.9 | 1.11 | i
Cn1cc(CC(=O)Nc2cccc(C#N)c2)c2ccccc21 | 0.3 | 29.0 | 1.8 | 3.3 | -0.784 | i
CCCCOC(=O)c1ccc(NC(=O)Nc2ccc(OC)c(OC)c2)cc1 | · | 82.9* | 1.2 | 1.2 | -0.68 | i
CCC(=O)Nc1cccc(NC(=S)NC(=O)c2ccccc2)c1 | -3.2 | 13.8 | 2.4 | 5.1 | -0.783 | i
Cc1ccc(OCCCCN2CCCC(C)C2)c([N+](=O)[O-])c1 (stereo not given) | -0.7 | -13.5 | 1.3 | 86.4* | 1.18 | i
Cc1cc(C)n(-c2nc(C)nc(NCc3ccccc3)n2)n1 | -0.7 | 24.9 | 0.6 | 59.3* | -0.875 | i
CCCCCc1c(C)nc(Nc2nc(C)c3cc(OC)ccc3n2)[nH]c1=O | -6.7 | 89.7* | 3.2 | 98.7* | 2.86 | i
CN1CCN(CCCNC(=O)Cn2ncc3c4ccccc4n(C)c3c2=O)CC1 | -3.4 | 22.1 | 8.5 | -1.2 | -0.203 | ·
CCOc1cc(C2C(C#N)=C(N)Oc3n[nH]c(C)c32)ccc1OCCN1CCOCC1 (stereo not given) | -2.0 | -14.6 | 1.7 | 4.2 | -0.241 | i
CCn1c(=N)n(CC(O)COc2cccc(C)c2)c2ccccc21 (stereo not given) | · | 35.5 | 3.6 | 57.9* | -0.178 | i
CCOC(=O)c1ccc(N/C(=N\S(=O)(=O)c2ccccc2C)c2ccccc2)cc1 | -0.3 | 22.2 | 1.6 | 87.8* | 0.218 | i
CNS(=O)(=O)c1cccc(C(=O)OCC(=O)/C=C2/N(C)c3ccccc3C2(C)C)c1 | 2.0 | 72.8* | 2.4 | 7.9 | 0.117 | i
Cc1ccc(S(=O)(=O)NC2c3cccc4cccc(c34)C2Sc2n[nH]c(N)n2)cc1 (stereo not given) | -3.5 | 19.5 | 4.4 | -0.8 | -0.499 | i
COc1ccc(S(N)(=O)=O)cc1C(N)=O | -0.2 | 1.3 | 2.2 | -6.0 | 0.837 | i
Cn1c(=O)[nH]c(=O)c2c1nc(NC1CCCCC1)n2CC(=O)NC1CCCCC1 | · | 49.0 | 3.3 | 2.5 | 0.00807 | +
Cn1c(=O)c2[nH]c(CNCc3ccccc3Cl)nc2n(C)c1=O | -0.8 | 25.4 | 1.7 | -2.7 | -1.29 | i
Cc1c(C#N)c(N=CN(C)C)c(C(=O)c2ccc(Br)cc2)n1-c1ccccc1 | · | 32.6 | 2.6 | 100.1* | 0.202 | i
O=C(Nc1ccc(Cl)cc1)OCCn1nnnc1C(c1ccccc1Cl)N1CCOCC1 (stereo not given) | -1.3 | 24.0 | 2.9 | 89.8* | 1.33 | i
COc1ccc(C(=O)NCCn2cc(SCC(N)=O)c3ccccc32)cc1 | -0.1 | -1.5 | · | · | -0.624 | ·
SMILES | b-catenin transl | CHOP inh | MT stabilizer | L major viab | Dynein transport | Autophagy mod
O=[N+]([O-])c1nn(-c2ccc3c(c2)OCCO3)n(O)c1=NC1CCN(Cc2ccccc2)CC1 | -1.4 | 22.4 | 2.6 | 76.3* | -0.177 | i
CCN(CC)S(=O)(=O)c1cccc(C(=O)N[C@@H](C)c2nc3ccccc3[nH]2)c1 | 2.9 | 6.3 | 1.9 | 2.4 | -1.1 | i
COc1cc(C=O)ccc1OCc1ccc(Cl)nc1 | -1.0 | -16.6 | 3.9 | 2.3 | -0.342 | i
O=C(Cc1ccccc1)c1c[nH]c(C(=O)NC2CCCC2)c1 | -4.6 | 12.1 | 2.5 | 1.8 | 1.7 | i
O=C(Nc1nc2c(s1)CCCC2)c1ccc(S(=O)(=O)N2CCCc3ccccc32)cc1 | 0.4 | 69.6 | 1.9 | 98.5* | 0.37 | i
CC1(C)CC(=O)c2c(oc3cc(O)c(O)cc23)C1 | · | -25.2 | 1.3 | 84.4* | 0.16 | i
